Calls of active or inactive are those of the source. The calls are words filed in the database; no cut-off is given here.
What was measured:
RAW264.7 [1] = assay: Cytotoxicity against mouse RAW264.7 cells assessed as cell viability at 10 to 100 uM after 24 hrs by MTS assay; assay type: cell-based; conditions: raw264.7, 24 h
Summary of the method: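 RAW264.7 cells were seeded at 2 × 10^6 cells per well and grown to 80% confluency. They were then exposed to compound over a 10–100 μM gradient for 24 h, and viability was read colorimetrically by MTS.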

RAW264.7 [2] = assay: Antiinflammatory activity in mouse RAW264.7 cells assessed as inhibition of LPS-induced IL-6 production preincubated 2 hrs before LPS stimulation measured after 22 hrs by ELISA; assay type: functional, cell-based
Summary of the method: (§1)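 RAW 264.7 macrophages were pretreated for 2 h with compound across 0–80 μM, with hydrocortisone (20 μM) as control. LPS was then added for a further 22 h. IL-6 or IL-1β in the culture medium was quantified by ELISA.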

RAW264.7 [3] = assay: Antiinflammatory activity in mouse RAW264.7 cells assessed as inhibition of LPS-induced IL-1beta production preincubated 2 hrs before LPS stimulation measured after 22 hrs by ELISA; assay type: functional, cell-based; summary of the method: as §1
RAW264.7 [4] = assay: Antiinflammatory activity in mouse RAW264.7 cells assessed as inhibition of LPS-induced TNFalpha production at 33.3 uM preincubated 2 hrs before LPS stimulation measured after 22 hrs by ELISA; assay type: functional
RAW264.7 [5] = assay: Antiinflammatory activity in mouse RAW264.7 cells assessed as inhibition of LPS-induced nitric oxide production at 33.3 uM preincubated 2 hrs before LPS stimulation measured after 22 hrs; assay type: functional
RAW264.7 [6] = assay: Antiinflammatory activity in mouse RAW264.7 cells assessed as inhibition of LPS-induced IL-6 production at 40 uM preincubated 2 hrs before LPS stimulation measured after 22 hrs by ELISA; assay type: functional; summary of the method: as §1
RAW264.7 [7] = assay: Antiinflammatory activity in mouse RAW264.7 cells assessed as inhibition of LPS-induced IL-1beta production at 40 uM preincubated 2 hrs before LPS stimulation measured after 22 hrs by ELISA; assay type: functional; summary of the method: as §1

Compound | Activity (RAW264.7 [1]) | inhibition (RAW264.7 [2]) | inhibition (RAW264.7 [3]) | inhibition at 33.3 µM (RAW264.7 [4]) | inhibition at 33.3 µM (RAW264.7 [5]) | inhibition at 40 µM (RAW264.7 [6]) | inhibition at 40 µM (RAW264.7 [7])
Cc1cc2c(c(=O)o1)C(=O)[C@@H]1[C@@H](C)[C@]3(O)CC(=O)C(C)(C)C(=O)[C@@]3(O)[C@@H](O)[C@@]1(C)O2 | Non-toxic | inactive | inactive | < 35% | < 35% |  | 
Cc1oc(=O)c2c(c1C)O[C@@]1(C)[C@@H]([C@@H](C)[C@]3(O)CC(=O)C(C)(C)C(=O)[C@@]3(O)[C@H]1O)[C@H]2O | Non-toxic | Dose-dependent effect | Dose-dependent effect | < 35% | < 35% | 69% | 47%
Cc1oc(=O)c2c(c1C)O[C@@]1(C)[C@H](C2=O)[C@@H](C)[C@]2(O)CC(=O)C(C)(C)C(=O)[C@@]2(O)[C@H]1O | Non-toxic | Dose-dependent effect | Dose-dependent effect | < 35% | < 35% | 43% | 42%
Cc1oc(=O)c2c(c1C)O[C@@]1(C)[C@H](C2)[C@@H](C)[C@]2(O)CC(=O)C(C)(C)C(=O)[C@@]2(O)[C@H]1O | Non-toxic | inactive | inactive | < 35% | < 35% |  | 
